Source: ChEMBL document CHEMBL1764953, “Discovery of orally active carboxylic acid derivatives of 2-phenyl-5-trifluoromethyloxazole-4-carboxamide as potent diacylglycerol acyltransferase-1 inhibitors for the potential treatment of obesity and diabetes” (J Med Chem, 2011)
Activity calls are given as the source filed them. The rule behind the calls is not given here.

What was measured:
[1] = Half life in Hanover Wistar rat at 5 mg/kg, iv; assay type: ADME, organism-based; design: dose 5 mg/kg, route intravenous; conditions: in vivo
Outline: (§1)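 Hanover Wistar rats (n = 3) cannulated in jugular and femoral veins, dosed iv 5 mg/kg via jugular vein as a solution in 2% DMA, 15% PEG400, 77% of 28% HPβCD in pH 7 PBS. Femoral-vein blood, EDTA plasma, acetonitrile precipitation, LC-MS/MS, noncompartmental analysis; mean of n = 3.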

[2] = Volume of distribution in Hanover Wistar rat at 5 mg/kg, iv; assay type: ADME, organism-based; design: dose 5 mg/kg, route intravenous; conditions: in vivo
[3] = Extrapolated AUC in Beagle dog at 10 mg/kg, po; assay type: ADME, organism-based, Canis lupus familiaris; design: dose 10 mg/kg, route oral; conditions: in vivo
Outline: (§2)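 Plasma extracted by acetonitrile precipitation and quantified by LC-MS/MS (5.0–5000 ng/mL); noncompartmental PK; bioavailability relative to 5 mg/kg iv; mean of n = 3.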

Rattus norvegicus [4] = experiment: Antiobesity activity in diet-induced obese rat assessed as reduction in plasma triglyceride levels at 3 mg/kg, po qd after 4 hrs challenged with corn oil relative to vehicle treated control; assay type: functional; design: scale not given: the % may be the effect or the level left
Outline: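 Male DIO rats given 3 mg/kg po once daily for 1 week, with body weight gain followed. At study end, rats were fasted 4 h and challenged with corn oil 5 mL/kg; plasma triglycerides were measured 4 h later and compared with the vehicle group.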

Rattus norvegicus [5] = experiment: Antidiabetic activity in diet-induced obese Sprague-Dawley rat assessed as decrease in glucose excursion at 0.3 mg/kg, po administered once daily for 3 weeks by OGTT; assay type: functional, organism-based; design: dose 0.3 mg/kg
Outline: (§3)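 Male Sprague-Dawley DIO rats (n = 10/group), 550–650 g, reverse light/dark cycle, high fat diet from 7 weeks of age; dosed po once daily in Klucel suspension.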

[6] = Oral bioavailability in Beagle dog at 10 mg/kg; assay type: ADME, organism-based, Canis lupus familiaris; conditions: in vivo; outline: as §2
[7] = Association constant pKa of the compound; assay type: physicochemical
Rattus norvegicus [8] = experiment: Antiobesity activity in diet-induced obese rat assessed as reduction in body weight gain at 3 mg/kg, po administered once daily for 3 weeks; assay type: functional; design: scale not given: the % may be the effect or the level left
Outline: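 Male DIO rats, 19 weeks old, on high fat diet for 12 weeks, dosed po once daily with Klucel (hydroxypropyl cellulose) suspension for 22 days; 10 rats per group. Body weight followed throughout; daily food intake recorded on days 1–3, 8, 9, 15 and 16, values averaged per group.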

[9] = Tmax in Beagle dog at 10 mg/kg, po; assay type: ADME, organism-based, Canis lupus familiaris; design: dose 10 mg/kg, route oral; conditions: in vivo
Outline: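 Oral gavage to rats (jugular/femoral vein-cannulated, femoral vein blood sampling) or beagle dogs, n = 3, as a 2 mg/mL suspension in 2% Klucel LF with 0.1% Tween 80 in water. Plasma extracted by acetonitrile protein precipitation and quantified by LC-MS/MS (linear 5.0–5000 ng/mL). Noncompartmental analysis; mean of 3.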

[10] = Cmax in diet-induced obese rat at 0.3 mg/kg, po administered once daily for 3 weeks; assay type: ADME, organism-based; design: dose 0.3 mg/kg, route oral; conditions: in vivo
[11] = Lipophilicity, log D of the compound; assay type: physicochemical; conditions: octanol/water
[12] = target: T1, Sterol O-acyltransferase 2 (Homo sapiens, UniProt O75908); experiment: Inhibition of human ACAT2 expressed in human HepG2 cells after incubated with compound for 15 mins measured after 1 hr using palmitoyl-1-14C-coenzyme A by TLC assay; assay type: cell-based
T1 sequence (O75908 whole entry): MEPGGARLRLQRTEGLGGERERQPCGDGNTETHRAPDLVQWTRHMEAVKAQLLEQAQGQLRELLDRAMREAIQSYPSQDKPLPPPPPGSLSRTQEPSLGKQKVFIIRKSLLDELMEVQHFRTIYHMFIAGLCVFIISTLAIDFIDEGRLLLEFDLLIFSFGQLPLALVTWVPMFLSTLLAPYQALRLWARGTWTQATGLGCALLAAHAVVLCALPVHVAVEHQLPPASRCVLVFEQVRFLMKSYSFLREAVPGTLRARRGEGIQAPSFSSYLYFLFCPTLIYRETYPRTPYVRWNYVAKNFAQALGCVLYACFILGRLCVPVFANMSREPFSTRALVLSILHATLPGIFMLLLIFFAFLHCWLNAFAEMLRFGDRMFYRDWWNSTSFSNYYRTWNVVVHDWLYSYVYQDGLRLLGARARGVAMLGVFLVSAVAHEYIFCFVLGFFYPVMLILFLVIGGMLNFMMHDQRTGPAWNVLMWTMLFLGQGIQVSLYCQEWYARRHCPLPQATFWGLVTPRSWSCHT
Outline: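 HepG2 membranes (mixed ACAT1/ACAT2), 2.6 mg/mL stock, diluted to 0.52 mg/mL in Tris pH 7.5 buffer. Preincubated 15 min on ice with compound (0–600 μM solutions in 20% DMSO), then 2.37 μM [1-14C]palmitoyl-CoA solution added. Product extracted and resolved by TLC with phosphoimager read-out.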

Rattus norvegicus [13] = experiment: Antidiabetic activity in diet-induced obese Sprague-Dawley rat assessed as effect on insulin level at 0.3 mg/kg, po administered once daily for 3 weeks measured after 30 mins by OGTT; assay type: functional, organism-based; design: dose 0.3 mg/kg
Outline: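 DIO rats (n = 10/group) on high fat diet, dosed po once daily in Klucel suspension for 3 weeks. On day 21 an oral glucose challenge of 2 g/kg was given, and plasma insulin was measured at the 30 min time point.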

Rattus norvegicus [14] = experiment: Antidiabetic activity in diet-induced obese Sprague-Dawley rat assessed as insulin-mediated decrease in glucose level at 3 mg/kg, po administered once daily for 3 weeks OGTT; assay type: functional, organism-based; design: dose 3 mg/kg; outline: as §3
[15] = Extrapolated AUC in Hanover Wistar rat at 10 mg/kg, po; assay type: ADME, organism-based; design: dose 10 mg/kg, route oral; conditions: in vivo
Outline: (§4)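 Hanover Wistar rats (n = 3) with jugular/femoral cannulae, oral gavage of a 2 mg/mL suspension in 2% Klucel LF with 0.1% Tween 80; femoral-vein sampling, EDTA plasma, acetonitrile precipitation, LC-MS/MS (5.0–5000 ng/mL), noncompartmental analysis; F relative to 5 mg/kg iv; mean of n = 3.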

[16] = target: T2, Diacylglycerol O-acyltransferase 1 (Homo sapiens, UniProt O75907); experiment: Inhibition of human DGAT1 expressed in baculovirus infected insect cells after 1 hr using palmitoyl-1-14C-coenzyme A by phospholipid flashplate assay
T2 sequence (O75907 whole entry): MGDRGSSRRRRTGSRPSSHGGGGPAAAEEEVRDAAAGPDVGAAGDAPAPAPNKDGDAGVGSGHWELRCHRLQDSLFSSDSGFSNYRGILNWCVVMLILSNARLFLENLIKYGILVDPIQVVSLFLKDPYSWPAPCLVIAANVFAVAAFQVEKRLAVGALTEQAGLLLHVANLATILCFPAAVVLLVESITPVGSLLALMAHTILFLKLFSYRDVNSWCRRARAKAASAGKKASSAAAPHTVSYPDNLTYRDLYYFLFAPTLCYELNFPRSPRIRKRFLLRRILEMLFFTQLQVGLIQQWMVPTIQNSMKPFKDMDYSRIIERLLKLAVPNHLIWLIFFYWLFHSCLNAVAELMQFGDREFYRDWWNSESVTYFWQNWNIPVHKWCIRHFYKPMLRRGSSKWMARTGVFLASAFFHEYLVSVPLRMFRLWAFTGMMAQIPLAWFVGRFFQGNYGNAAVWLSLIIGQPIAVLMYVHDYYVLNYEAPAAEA

[17] = Cmax in Hanover Wistar rat at 10 mg/kg, po by LC-MS/MS; assay type: ADME, organism-based; design: dose 10 mg/kg, route oral; conditions: in vivo; outline: as §4
[18] = Permeability across human Caco2 cells; assay type: ADME, cell-based; conditions: Caco-2, read-out: permeability
[19] = Cmax in diet-induced obese rat at 3 mg/kg, po administered once daily for 3 weeks; assay type: ADME, organism-based; design: dose 3 mg/kg, route oral; conditions: in vivo
[20] = Clearance in Hanover Wistar rat at 5 mg/kg, iv; assay type: ADME, organism-based; design: dose 5 mg/kg, route intravenous; conditions: in vivo; outline: as §1

half-life [1]: 8.6 h | Vd [2]: 0.27 L/kg | AUC [3]: 77.9 µM·h | bioavailability [6]: 33% | pKa [7]: 5.78 | Tmax [9]: 2 h | Cmax [10]: 2 µM | logD [11]: 2.34 | IC50 [12]: 68.4 µM | AUC [15]: 567 µM·h | IC50 [16]: 0.057 µM | Cmax [17]: 34.8 µM | Papp [18]: 245 nm/s | Cmax [19]: 15.1 µM | clearance [20]: 0.0228 L/h/kg
SMILES: O=C(Nc1ccc(C2CCN(C(=O)[C@H]3CC[C@H](C(=O)O)CC3)CC2)cc1)c1nc(-c2ccccc2)oc1C(F)(F)F
Activity (Rattus norvegicus [4]): 85% | Activity (Rattus norvegicus [5]): Active | Activity (Rattus norvegicus [8]): 8% | Activity (Rattus norvegicus [13]): inactive | Activity (Rattus norvegicus [14]): Active
